Results taken from ChEMBL document CHEMBL4190262, “Tuning of β-glucosidase and α-galactosidase inhibition by generation and in situ screening of a library of pyrrolidine-triazole hybrid molecules” (Eur J Med Chem, 2017).
Activity calls are given as the source filed them. No cut-off for these calls is given here.

Key:
Beta-galactosidase = molecular target: T1, Beta-galactosidase (Bos taurus, UniProt Q58D55); test: Inhibition of bovine liver beta-galactosidase using p-nitrophenyl glycopyranoside preincubated for 5 mins followed by substrate addition measured after 20 mins by visible absorption spectroscopic method
T1 sequence (Q58D55 whole entry): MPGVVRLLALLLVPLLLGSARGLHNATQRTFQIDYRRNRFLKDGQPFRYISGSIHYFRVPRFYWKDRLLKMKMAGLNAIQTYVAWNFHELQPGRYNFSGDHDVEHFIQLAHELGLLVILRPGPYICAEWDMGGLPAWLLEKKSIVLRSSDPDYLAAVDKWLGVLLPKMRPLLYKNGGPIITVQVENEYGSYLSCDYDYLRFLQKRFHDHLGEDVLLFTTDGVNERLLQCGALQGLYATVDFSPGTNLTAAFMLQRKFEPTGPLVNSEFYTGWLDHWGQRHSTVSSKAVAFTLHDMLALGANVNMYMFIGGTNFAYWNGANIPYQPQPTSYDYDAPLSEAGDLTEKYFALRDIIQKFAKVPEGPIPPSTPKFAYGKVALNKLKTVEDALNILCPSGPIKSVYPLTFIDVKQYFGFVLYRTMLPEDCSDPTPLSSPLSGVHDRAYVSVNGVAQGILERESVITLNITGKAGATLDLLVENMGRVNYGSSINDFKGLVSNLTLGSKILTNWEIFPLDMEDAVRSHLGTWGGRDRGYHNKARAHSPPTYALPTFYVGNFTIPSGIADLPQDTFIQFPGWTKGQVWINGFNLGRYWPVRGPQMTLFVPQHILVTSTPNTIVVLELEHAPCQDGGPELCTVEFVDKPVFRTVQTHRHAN
Outline: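 IC50 determined only for compounds giving ≥80% inhibition at 1 mM, read from plots of % inhibition versus inhibitor concentration. p-Nitrophenyl glycopyranoside substrate (10 mM solution) at the enzyme's optimal pH, with 0.01–0.5 units/mL enzyme. 5 min rt preincubation with enzyme, then 20 min at 37 °C. Borate stop (pH 9.8), absorbance at 405 nm. Duplicates averaged.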

Bos taurus = organism: Bos taurus; test: Inhibition of bovine kidney alpha-L-fucosidase at 1 mM using p-nitrophenyl glycopyranoside preincubated for 5 mins followed by substrate addition measured after 20 mins by visible absorption spectroscopic method relative to control
Outline: (§1)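 Test compound at 1 mM in well. Mix: 0.01–0.5 units/mL enzyme plus 10 mM p-nitrophenyl glycopyranoside (aqueous solution), buffered to the enzyme's optimal pH. Enzyme and inhibitor preincubated 5 min at rt. Substrate then added and incubated 20 min at 37 °C. Stopped with sodium borate (pH 9.8). p-Nitrophenolate read at 405 nm. Duplicates averaged.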

Cornu aspersum = test: Inhibition of snail beta-mannosidase at 1 mM using p-nitrophenyl glycopyranoside preincubated for 5 mins followed by substrate addition measured after 20 mins by visible absorption spectroscopic method relative to control; outline: as §1
Oryza sativa = test: Inhibition of rice alpha-glucosidase at 1 mM using p-nitrophenyl glycopyranoside preincubated for 5 mins followed by substrate addition measured after 20 mins by visible absorption spectroscopic method relative to control; outline: as §1
Prunus dulcis = test: Inhibition of almond beta-glucosidase at 1 mM using p-nitrophenyl glycopyranoside preincubated for 5 mins followed by substrate addition measured after 20 mins by visible absorption spectroscopic method relative to control; outline: as §1
Canavalia ensiformis = test: Inhibition of jack bean beta-N-acetylglucosaminidase at 1 mM using p-nitrophenyl glycopyranoside preincubated for 5 mins followed by substrate addition measured after 20 mins by visible absorption spectroscopic method relative to control; outline: as §1
Saccharomyces cerevisiae = test: Inhibition of yeast alpha glucosidase at 1 mM using p-nitrophenyl glycopyranoside preincubated for 5 mins followed by substrate addition measured after 20 mins by visible absorption spectroscopic method relative to control; outline: as §1
[1] = molecular target: T2, Lysosomal acid glucosylceramidase (Homo sapiens, UniProt P04062); test: Inhibition of human lysosomal beta-glucocerebrosidase using 4-methylumbelliferyl-beta-D-glucopyranoside as substrate preincubated for 45 mins followed by substrate addition measured after 30 mins by fluorescence spectroscopic method
T2 sequence (P04062 whole entry): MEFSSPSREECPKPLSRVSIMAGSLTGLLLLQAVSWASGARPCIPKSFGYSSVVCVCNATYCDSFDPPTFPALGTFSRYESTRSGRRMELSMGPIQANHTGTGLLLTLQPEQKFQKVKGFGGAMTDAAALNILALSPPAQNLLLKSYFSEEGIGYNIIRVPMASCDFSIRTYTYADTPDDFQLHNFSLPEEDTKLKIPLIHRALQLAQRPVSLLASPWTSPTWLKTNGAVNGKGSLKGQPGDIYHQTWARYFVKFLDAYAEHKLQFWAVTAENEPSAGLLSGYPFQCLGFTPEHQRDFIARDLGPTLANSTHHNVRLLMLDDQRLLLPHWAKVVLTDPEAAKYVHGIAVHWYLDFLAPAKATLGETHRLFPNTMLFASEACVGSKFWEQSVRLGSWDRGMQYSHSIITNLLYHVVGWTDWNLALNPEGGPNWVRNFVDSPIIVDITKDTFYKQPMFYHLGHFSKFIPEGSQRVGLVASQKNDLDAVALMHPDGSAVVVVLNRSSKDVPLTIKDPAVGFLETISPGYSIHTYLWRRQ
Outline: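 Enzyme in 100 mM McIlvaine buffer pH 5.2 with 0.25% sodium taurocholate and 0.1% Triton X-100, with inhibitor. Preincubated at 0 °C for 45 min, then started with 3 mM 4-methylumbelliferyl glycoside substrate solution and incubated 30 min at 37 °C. Stopped with 400 mM glycine-NaOH pH 10.6. 4-Methylumbelliferone fluorescence read at ex 362/em 450 nm.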

Structure (SMILES)	IC50 (Beta-galactosidase)	inhibition (Bos taurus)	inhibition (Cornu aspersum)	inhibition (Oryza sativa)	inhibition (Prunus dulcis)	inhibition (Canavalia ensiformis)	inhibition (Saccharomyces cerevisiae)	IC50 [1]
O[C@@H]1[C@H](O)CN[C@H]1Cn1cc(-c2ccccc2)nn1	458 µM	40%	inactive	inactive	97%	inactive	inactive	11 µM
O[C@@H]1[C@H](O)CN[C@@H]1Cn1cc(-c2ccccc2)nn1	173 µM	17%	inactive	inactive	< 53%	inactive	inactive	28 µM
